# Hits are enriched below; roughly 2.2% of the tested compounds scored in any of these assays.
# dFosB activator = mouse delta FosB homodimer activation; purified delta FosB, TAMRA-CDK5 oligo fluorescence polarization; percent of positive-control signal above neutral wells; activation, % at 25 µM; hit rate 0.99% among 340,000; AID 493131;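 active = mean activation above about 17%, with every replicate also reaching it, limit read from the data, passing the limit was not always enough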
# Target sequence (P13346 whole entry, looked up): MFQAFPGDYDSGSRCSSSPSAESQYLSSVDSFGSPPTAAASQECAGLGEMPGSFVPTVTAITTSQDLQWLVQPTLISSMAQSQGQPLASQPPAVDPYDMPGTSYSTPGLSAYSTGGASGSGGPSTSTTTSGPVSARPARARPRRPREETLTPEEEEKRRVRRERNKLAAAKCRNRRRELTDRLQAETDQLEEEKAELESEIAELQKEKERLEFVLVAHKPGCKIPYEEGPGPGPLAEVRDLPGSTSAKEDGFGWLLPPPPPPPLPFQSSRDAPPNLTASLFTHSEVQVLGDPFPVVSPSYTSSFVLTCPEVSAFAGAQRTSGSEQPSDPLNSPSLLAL
# S100A4 MyoIIA = blocks human S100A4 binding to myosin IIA peptide; AID 652163; hit rate 0.14% among 360,000; P26447; S100A4/TAMRA-MyoIIA peptide fluorescence polarization; inhibition, % at 10.7 µM;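 active = mean inhibition of at least 70% across replicates, with every replicate also reaching that level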
# Target sequence (P26447 whole entry, looked up): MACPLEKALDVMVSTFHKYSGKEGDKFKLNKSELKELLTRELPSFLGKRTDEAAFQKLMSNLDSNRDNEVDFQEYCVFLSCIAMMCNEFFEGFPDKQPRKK
#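 Test system – S100A4 monomer (human) · Compound – single-point compound testing · Schedule – 5 min incubation before reading · Probe or stimulus – TAMRA-labelled myosin IIA heavy-chain peptide probe, 5 nM · Benchmarks – neutral control DMSO, positive control TFP · Medium – Calcium-containing HEPES buffer, pH 7.2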
# FGF22 binding = FGF22 (human) thermal shift binding; hit rate 1.5% among 340,000; activity (Tm shift, normalised), % at 9.99 µM; recombinant FGF22 thermal shift, SYPRO orange fluorescence; percent of sucrose octasulfate shift, DMSO zero; AID 651658; Q9HCT0;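 active = mean Tm shift, scaled 0 neutral to 100 positive control, at about 1.3% or above, every replicate too, limit read from the data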
# F508del corr = CFTR F508del correction in bronchial cells. CFBE cells, YFP halide quenching; stimulated with forskolin plus potentiator P3; % fluorescence drop versus neutral controls. activity (quench increase), % at 7.58 µM. hit rate 0.36% among 350,000;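 active = mean added fluorescence quench of at least 8% versus neutral control, with both replicates also reaching 8%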;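 note: cells transiently co-express mutant CFTR-F508del with the halide-sensitive YFP; corrector assay measuring rescue of mutant channel to the surface after 24 h compound exposure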
# * marks the source's active call; other numbers are inactive results; . = no result shown.
SMILES,dFosB activator,S100A4 MyoIIA,FGF22 binding,F508del corr
Cc1ccc(SCCNC(=S)Nc2ccc(C)c(C)c2)cc1,-10,.,.,.
Clc1ccc(C2Nc3cccc4cccc(c34)N2)cc1,2,-10,0,-3
CC(C)N(C(=O)COC(=O)[C@H](C)NC(N)=O)c1ccccc1,-5,5,43*,0
C[C@@H]1CN([C@@H](C)CO)C(=O)Cc2cc(NC(=O)C3CC3)ccc2O[C@H]1CN(C)S(=O)(=O)c1ccc(Cl)cc1,.,-5,0,-4
CCCN1[C@@H]2c3ccc(-c4cccnc4)c(=O)n3C[C@@H]2[C@@H](CO)[C@@H]1C(=O)NCCCN1CCOCC1,.,8,0,0
COc1ccc([C@H]2CC(=O)C=C(c3ccc4c(c3)OCO4)C2)cc1OC,-1,5,4.0*,1
CCOC(=O)c1ccc(Oc2cn[nH]c2-c2ccc(O)cc2O)cc1,-7,12,.,3
Cc1cc2c(c(=O)o1)[C@@]1(C(=O)N(C)c3ccc([N+](=O)[O-])cc31)C1=C(CCCC1=O)O2,.,1,41,2
C[C@H](CO)N1C[C@H](C)[C@@H](CN(C)Cc2ccc(Cl)c(Cl)c2)OCc2ccccc2-c2ccccc2C1=O,.,14,-1,-1
COc1ccc(NC(=O)Nc2ccc3c(c2)C(=O)N([C@H](C)CO)C[C@H](C)[C@H](CN(C)C(=O)CCCN(C)C)OCCCC[C@@H](C)O3)cc1,.,6,0,-1
O=C(CN1CCCC1)N1c2ccccc2C=Cc2ccccc21,-7,1,43*,1
CC(=NNC(=S)Nc1ccc(C)cc1)c1ccccn1,2,-4,0,16*
CCc1ccc(OCCCC(=O)NCc2ccco2)cc1,-1,-3,44*,2
C[C@@H]1CCCCO[C@H](CN(C)C(=O)CCCN(C)C)[C@@H](C)CN([C@H](C)CO)C(=O)c2cc(NC(=O)CCC(F)(F)F)ccc2O1,.,-4,1.5*,-4
O=C(NC(=S)Nc1ccc(-c2ccccc2)cc1)c1ccccc1,-14,-3,0,10*
CC(Sc1nnc2ccccn12)C(N)=O (configuration not stated),-6,-33,43*,0
COc1cccc(/C=N/Nc2nccnc2Cl)c1O,-9,1,0,3
CC(C(=O)Nc1ccccc1-c1ccccc1)N1CCN(C(=O)c2ccccc2)CC1 (configuration not stated),3,-3,0,-9
O=C1c2cccc3c(N4CCCCC4)ccc(c23)C(=O)N1c1cccc(O)c1,-2,62,44*,14*
O=C(OCC1OC(n2cc(Br)c(=O)[nH]c2=O)C(Br)C1O)c1ccccc1 (configuration not stated),0,1,1,-1
C[C@@H]1CN([C@H](C)CO)C(=O)c2cc(-c3cccnc3)cnc2O[C@H]1CN(C)C(=O)c1cccc(F)c1,.,5,0,0
Cc1noc(C)c1NC(=O)Nc1ccc2c(c1)C(=O)N([C@H](C)CO)C[C@@H](C)[C@@H](CN(C)Cc1ccc3c(c1)OCO3)O2,.,22,0,1
COC(=O)Cc1nnn2c1[C@H](C)[C@@H](OC)c1cccc(Cl)c1-2,.,-2,82*,-3
c1ccc(CCNc2nc(-c3ccccn3)nc3ccccc23)cc1,-10,-3,0,13*
COc1ccc([C@@H]2[C@@H](C)N(c3ccccc3)c3ccccc3C(=O)N2Cc2ccccc2)cc1,.,-2,44*,-2
SMILES,dFosB activator,S100A4 MyoIIA,FGF22 binding,F508del corr
CCc1ccc(S(=O)(=O)Nc2ccc(O)c3c(=O)cc(-c4ccccc4Cl)oc23)cc1,7,-4,19*,2
CCCN1C[C@H](C)[C@@H](OC)CN(C)C(=O)c2cc(NC(=O)NC3CCCCC3)ccc2OC[C@H]1C,.,6,0,1
CCSc1nnc(NC(=O)c2ccc(Br)s2)s1,0,.,.,.
C[C@@H]1CN([C@H](C)CO)C(=O)c2cc(NC(=O)NC3CCCCC3)ccc2O[C@@H](C)CCCCO[C@@H]1CN(C)C(=O)Cc1ccccc1,.,.,0,1
COc1cccc(-c2cn(CC[C@H]3CC[C@H](NC(C)=O)[C@H](CO)O3)nn2)c1,.,12,0,-3
C[C@H](CO)N1C[C@H](C)[C@H](CN(C)C(=O)[C@@H]2CCCN2C)OCc2ccccc2-c2c(n(C)c3ccccc23)C1=O,.,6,0,0
C#Cc1ccc(C(=O)Nc2ccc(N3CCC(C)CC3)c(C(N)=O)c2)cc1,-2,-4,43,16*
Fc1ccc(N2CCN(Cc3cnc(N4CCOCC4)s3)CC2)cc1,1,-3,43*,-4
O=C(Nc1cccnc1)c1cc(-c2ccc(Cl)c(Cl)c2)on1,76*,-10,0,0
S=c1[nH]nc(-c2cccc(Cl)c2)n1/N=C/c1ccc(-c2ccccc2Br)o1,42*,2,0,-9
O=C(NC(CC1CCCCC1)C(=O)O)c1ccccc1 (configuration not stated),8,4,44*,3
COc1cc(C(=O)O/N=C2\C=CC(=O)C=C2C)cc(OC)c1OC,-2,-1,43*,-4
O=C1c2cccc3c(O)ccc(c23)C(=O)N1c1ccc(Cl)cc1,-8,14,0,19*
C[C@@H]1CN([C@H](C)CO)S(=O)(=O)c2ccc(C3=CCCCC3)cc2O[C@H]1CN(C)Cc1cncnc1,.,-5,0,0
CC(=O)N1CCn2c3c(c4cc(C)ccc42)CCCC31 (configuration not stated),1,-10,43*,3
Cc1ccccc1C(=O)Nc1ccc(N2CCCC2)cc1,-1,-3,-1,-2
NC1=NC(=O)/C(=C/c2cc(Br)c(O)c(Br)c2)S1,-1,-7,2.0*,-4
CC(=O)OCCn1c2nc(=O)[nH]c(=O)c-2nc2cc(C)c(C)cc21,-7,67,0,18*
COc1cc(/C=N/NC(=O)C(=O)NCC2CCCO2)cc(Cl)c1O (configuration not stated),2,-1,-1,-2
C#Cc1ccc(NC(=O)C2(C)CCN2C(=O)c2cc(C)n(C)n2)cc1 (configuration not stated),.,-1,0,8.1*
CCCN1[C@@H]2Cn3c(cccc3=O)[C@H]1[C@@H](C(=O)N[C@@H](C)c1ccccc1)[C@@H]2CO,.,8,.,-1
COc1ccc(S(=O)(=O)N(C)CC(=O)Nc2ccc(C)cc2)cc1OC,-11,-3,43*,-3
